Measurements pooled from the literature.
Compare with care: the assays were run in different laboratories.
PDE10A: cAMP and cAMP-inhibited cGMP 3',5'-cyclic phosphodiesterase 10A (PDE10A, Homo sapiens, UniProt Q9Y233)
SLC6A3: Sodium-dependent dopamine transporter (SLC6A3, Homo sapiens, UniProt Q01959)
DRD3: D(3) dopamine receptor (DRD3, Homo sapiens, UniProt P35462)

COc1ccc2ccnc(Cc3cccc(-c4ccccc4)c3)c2c1 — inhibition (PDE10A; enzyme activity, inhibitor, FP; 0.1 µM): 5%
CSc1nc(NCCC2CC2)c2ncn([C@H]3[C@H](O)[C@H](O)[C@@H]4C[C@@H]43)c2n1 — inhibition (SLC6A3; ligand displacement, radioligand; 10 µM): 16%
Cc1[nH]cc(S(=O)(=O)Nc2ccc(C(F)(F)F)c(Cl)c2)c1C(=O)N(C)C — Emax (DRD3; β-arrestin recruitment, agonist; 90 min): 83%
CCOC(=O)[C@@]12C[C@@H]1[C@@H](n1cnc3c(NCCO)nc(I)nc31)[C@H](O)[C@@H]2O — inhibition (SLC6A3; ligand displacement, radioligand; 10 µM): 20%
COc1ccc2nccc(Cc3ccc(OC)c(OC)c3)c2c1 — inhibition (PDE10A; enzyme activity, inhibitor, FP; 0.1 µM): 3%
Cc1[nH]c(C)c(S(=O)(=O)Nc2ccc(C(F)(F)F)c(Cl)c2)c1C(=O)N1CC(F)(F)C(F)(F)C1 — Emax (DRD3; β-arrestin recruitment, agonist; 90 min): 100%
c1ccc(-c2cccc(Cc3ccnc4ccccc34)c2)cc1 — inhibition (PDE10A; enzyme activity, inhibitor, FP; 0.1 µM): 0%
C1=C/COCc2cc(ccc2OCCN2CCCC2)Nc2nccc(n2)-c2cccc(c2)COC/1 — remaining binding (Serine/threonine-protein kinase D1 (PRKD1, Homo sapiens, UniProt Q15139); binding; 0.1 µM): 100%
Cc1[nH]cc(S(=O)(=O)Nc2ccc(C(F)(F)F)c(Cl)c2)c1C(=O)N1CCC(F)(F)C1 — Emax (DRD3; β-arrestin recruitment, agonist; 90 min): 91%
N#C[C@@]12C[C@@H]1[C@@H](n1cnc3c(Nc4ccccc4)nc(C#Cc4ccc(Cl)s4)nc31)[C@H](O)[C@@H]2O — inhibition (SLC6A3; ligand displacement, radioligand; 10 µM): 74%
COc1cc2ncnc(Cc3cccc(-c4ccc(C)cc4)c3)c2cc1OC — inhibition (PDE10A; enzyme activity, inhibitor, FP; 0.1 µM): 78%
Cc1[nH]c(C)c(S(=O)(=O)Nc2ccc(C(=O)C(F)(F)F)c(Cl)c2)c1C(=O)N1CCC(F)(F)C1 — Emax (DRD3; β-arrestin recruitment, agonist; 90 min): 96%
CNC(=O)[C@@]12C[C@@H]1[C@@H](n1cnc3c(Nc4ccccc4)nc(C#Cc4ccc(Cl)s4)nc31)[C@H](O)[C@@H]2O — inhibition (SLC6A3; ligand displacement, radioligand; 10 µM): 84%
COc1ccc2c(Cc3ccc(OC)c(OC)c3)nccc2c1 — inhibition (PDE10A; enzyme activity, inhibitor, FP; 0.1 µM): 25%
CCOC(=O)[C@@]12C[C@@H]1[C@@H](n1ccc3c(NCCCCCc4ccccc4)nc(C#Cc4ccccc4)nc31)[C@H](O)[C@@H]2O — inhibition (SLC6A3; ligand displacement, radioligand; 10 µM): 63%
COc1cc2ccnc(Cc3ccc4cnn(C)c4c3)c2cc1OC — inhibition (PDE10A; enzyme activity, inhibitor, FP; 0.1 µM): 69%
OC[C@@]12C[C@@H]1[C@@H](n1cnc3c(N[C@@H](C4CCC4)C4CC4)nc(C#Cc4ccc(Cl)s4)nc31)[C@H](O)[C@@H]2O — inhibition (SLC6A3; ligand displacement, radioligand; 10 µM): 80%
CCCCC(=O)Nc1ccc(-c2ccc3ncn(CCC)c(=O)c3c2)cn1 — remaining binding (Dual specificity protein kinase CLK4 (CLK4, Homo sapiens, UniProt Q9HAZ1); binding, competition with immobilised ligand; 0.5 µM): 86%
COc1cc2ncnc(C(=O)c3cccc4ccccc34)c2cc1OC — inhibition (PDE10A; enzyme activity, inhibitor, FP; 0.1 µM): 52%
Cc1[nH]c(C)c(S(=O)(=O)Nc2cc(Cl)cc(C(F)(F)F)c2)c1C(=O)N1CCC(F)(F)C1 — Emax (DRD3; β-arrestin recruitment, agonist; 90 min): 101%
OC[C@@]12C[C@@H]1[C@@H](n1cnc3c(NC(C4CCC4)C4CCC4)nc(C#Cc4ccc(Cl)s4)nc31)[C@H](O)[C@@H]2O — inhibition (SLC6A3; ligand displacement, radioligand; 10 µM): 78%
Cc1[nH]c(C)c(S(=O)(=O)Nc2ccc(C(C)C)cc2)c1C(=O)N1CCCC1 — Emax (DRD3; β-arrestin recruitment, agonist; 90 min): 96%
CCOC(=O)[C@@]12C[C@@H]1[C@@H](n1cnc3c(NCCCCCCc4ccccc4)nc(I)nc31)[C@H](O)[C@@H]2O — inhibition (SLC6A3; ligand displacement, radioligand; 10 µM): 73%
Cc1ccc(NS(=O)(=O)c2c(C)[nH]c(C)c2C(=O)N2CCC(F)(F)C2)cc1Cl — Emax (DRD3; β-arrestin recruitment, agonist; 90 min): 95%
COc1ccc2nccc(Cc3cccc(-c4ccc(CO)cc4)c3)c2c1 — inhibition (PDE10A; enzyme activity, inhibitor, FP; 0.1 µM): 0%
Cc1[nH]c(C)c(S(=O)(=O)Nc2ccc(C(F)(F)F)c(Br)c2)c1C(=O)N1CCCC1 — Emax (DRD3; β-arrestin recruitment, agonist; 90 min): 91%
COc1ccc2oc(-c3ccc4nc(N)oc4c3)c/c(=N\c3ccccc3NC(=O)CCN)c2c1 — remaining binding (Activated CDC42 kinase 1 (TNK2, Homo sapiens, UniProt Q07912); binding; 1 µM): 100%
